Source: the M2OR odorant receptor database
Positions count from the first letter of the chain named.

Columns and labels:
Conditions in all cases: stereoisomer not certain
OR7C1 (Homo sapiens) = target: T1, OR7C1 (Homo sapiens) (UniProt O76099)
T1 sequence (whole entry): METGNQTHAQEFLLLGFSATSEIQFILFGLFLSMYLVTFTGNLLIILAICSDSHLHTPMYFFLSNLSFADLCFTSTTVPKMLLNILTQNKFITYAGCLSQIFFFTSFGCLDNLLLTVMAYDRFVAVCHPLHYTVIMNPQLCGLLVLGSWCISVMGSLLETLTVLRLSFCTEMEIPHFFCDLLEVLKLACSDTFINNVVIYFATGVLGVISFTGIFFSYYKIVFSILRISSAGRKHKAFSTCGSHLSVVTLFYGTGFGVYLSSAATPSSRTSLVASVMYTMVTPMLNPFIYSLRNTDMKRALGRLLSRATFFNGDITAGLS
Outline: (§1)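 Values were gathered from published papers (main text and supplementary material), with extra details requested from the original authors when needed, and checked for typos and inconsistencies. Each receptor–molecule pair is called responsive (active) if the original authors judged the measured signal statistically different from baseline, and non-responsive (inactive) otherwise. Assay methods varied by source, often transient mammalian cell-line luciferase assays. Recorded details include cell line, G-protein, co-transfected protein and tags.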

OR7C2 (Homo sapiens) = target: T2, OR7C2 (Homo sapiens) (UniProt O60412)
T2 sequence (whole entry): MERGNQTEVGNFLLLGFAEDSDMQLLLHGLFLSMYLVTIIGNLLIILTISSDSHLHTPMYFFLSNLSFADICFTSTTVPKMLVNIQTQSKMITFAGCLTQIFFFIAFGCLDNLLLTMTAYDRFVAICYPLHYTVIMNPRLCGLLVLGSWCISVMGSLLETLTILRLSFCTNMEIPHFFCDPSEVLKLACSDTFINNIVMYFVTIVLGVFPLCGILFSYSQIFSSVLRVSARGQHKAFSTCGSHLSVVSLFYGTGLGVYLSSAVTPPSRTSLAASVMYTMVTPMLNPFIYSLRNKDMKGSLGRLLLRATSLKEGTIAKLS
Outline: as §1

OR7D2 (Homo sapiens) = target: T3, OR7D2 (Homo sapiens) (UniProt Q96RA2)
T3 sequence (whole entry): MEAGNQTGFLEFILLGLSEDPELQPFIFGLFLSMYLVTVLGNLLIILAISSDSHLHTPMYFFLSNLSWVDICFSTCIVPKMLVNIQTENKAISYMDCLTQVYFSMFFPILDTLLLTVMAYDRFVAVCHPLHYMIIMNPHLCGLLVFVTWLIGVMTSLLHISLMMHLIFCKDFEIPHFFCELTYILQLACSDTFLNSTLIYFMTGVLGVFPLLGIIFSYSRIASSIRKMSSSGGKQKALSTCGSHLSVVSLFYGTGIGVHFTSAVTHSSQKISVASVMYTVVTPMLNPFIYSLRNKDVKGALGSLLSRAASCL
Outline: as §1

OR7D4 (Homo sapiens) = target: T4, OR7D4 (Homo sapiens) (UniProt Q8NG98)
T4 sequence (whole entry): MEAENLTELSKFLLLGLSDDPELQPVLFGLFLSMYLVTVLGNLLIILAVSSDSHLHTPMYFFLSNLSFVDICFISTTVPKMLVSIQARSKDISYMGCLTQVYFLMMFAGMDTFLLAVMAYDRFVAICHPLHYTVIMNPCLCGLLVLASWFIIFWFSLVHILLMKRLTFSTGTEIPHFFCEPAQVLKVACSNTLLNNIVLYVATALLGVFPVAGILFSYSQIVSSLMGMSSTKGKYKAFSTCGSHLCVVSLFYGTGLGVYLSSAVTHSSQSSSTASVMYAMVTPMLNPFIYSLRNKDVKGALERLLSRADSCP
Outline: as §1

OR7E24 (Homo sapiens) = target: T5, OR7E24 (Homo sapiens) (UniProt Q6IFN5)
T5 sequence (whole entry): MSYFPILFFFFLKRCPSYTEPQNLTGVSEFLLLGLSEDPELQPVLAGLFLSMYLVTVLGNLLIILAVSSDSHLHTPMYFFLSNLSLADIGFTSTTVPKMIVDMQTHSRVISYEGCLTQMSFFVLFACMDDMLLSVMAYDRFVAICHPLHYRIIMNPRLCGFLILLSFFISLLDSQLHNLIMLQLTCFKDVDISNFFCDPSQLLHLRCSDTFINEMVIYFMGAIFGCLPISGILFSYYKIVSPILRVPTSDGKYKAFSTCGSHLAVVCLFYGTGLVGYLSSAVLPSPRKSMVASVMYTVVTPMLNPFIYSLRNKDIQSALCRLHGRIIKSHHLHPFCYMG
Outline: as §1

OR7G1 (Homo sapiens) = target: T6, OR7G1 (Homo sapiens) (UniProt Q8NGA0)
T6 sequence (whole entry): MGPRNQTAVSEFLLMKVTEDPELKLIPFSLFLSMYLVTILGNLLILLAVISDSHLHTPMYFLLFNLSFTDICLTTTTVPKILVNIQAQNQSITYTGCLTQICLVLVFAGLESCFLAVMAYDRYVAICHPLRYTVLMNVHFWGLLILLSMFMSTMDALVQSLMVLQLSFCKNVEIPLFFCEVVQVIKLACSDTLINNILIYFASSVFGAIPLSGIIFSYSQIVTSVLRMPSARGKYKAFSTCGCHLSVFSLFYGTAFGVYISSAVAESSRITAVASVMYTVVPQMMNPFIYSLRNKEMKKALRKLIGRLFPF
Outline: as §1

OR7G2 (Homo sapiens) = target: T7, OR7G2 (Homo sapiens) (UniProt Q8NG99)
T7 sequence (whole entry): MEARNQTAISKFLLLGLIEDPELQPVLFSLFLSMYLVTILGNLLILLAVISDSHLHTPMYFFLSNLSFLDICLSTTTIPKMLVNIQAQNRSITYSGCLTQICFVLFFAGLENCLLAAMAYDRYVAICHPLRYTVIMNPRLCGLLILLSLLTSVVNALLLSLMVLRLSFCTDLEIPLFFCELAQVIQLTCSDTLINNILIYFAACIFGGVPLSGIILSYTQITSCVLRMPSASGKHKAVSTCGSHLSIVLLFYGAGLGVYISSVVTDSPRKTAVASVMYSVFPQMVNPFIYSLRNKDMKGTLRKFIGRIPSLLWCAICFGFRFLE
Outline: as §1

OR7G3 (Homo sapiens) = target: T8, OR7G3 (Homo sapiens) (UniProt Q8NG95)
T8 sequence (whole entry): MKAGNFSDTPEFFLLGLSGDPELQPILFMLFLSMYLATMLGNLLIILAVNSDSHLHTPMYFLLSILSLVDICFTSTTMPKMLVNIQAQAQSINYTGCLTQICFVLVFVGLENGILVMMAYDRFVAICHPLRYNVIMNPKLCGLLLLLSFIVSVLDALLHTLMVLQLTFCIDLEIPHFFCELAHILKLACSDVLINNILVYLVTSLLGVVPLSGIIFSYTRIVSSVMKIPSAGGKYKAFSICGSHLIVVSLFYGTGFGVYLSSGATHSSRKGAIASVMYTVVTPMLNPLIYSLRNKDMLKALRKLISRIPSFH
Outline: as §1

OR8A1 (Homo sapiens) = target: T9, OR8A1 (Homo sapiens) (UniProt Q8NGG7)
T9 sequence (whole entry): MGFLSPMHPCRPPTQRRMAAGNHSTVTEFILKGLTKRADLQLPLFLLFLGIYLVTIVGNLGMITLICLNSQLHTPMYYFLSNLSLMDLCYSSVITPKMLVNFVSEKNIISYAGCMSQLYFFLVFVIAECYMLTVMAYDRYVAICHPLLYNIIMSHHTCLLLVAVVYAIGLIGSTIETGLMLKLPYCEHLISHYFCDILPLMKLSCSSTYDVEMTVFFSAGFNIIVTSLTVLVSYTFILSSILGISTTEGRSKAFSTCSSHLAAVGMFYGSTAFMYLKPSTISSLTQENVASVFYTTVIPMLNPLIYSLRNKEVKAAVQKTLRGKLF
Outline: as §1

OR8B12 (Homo sapiens) = target: T10, OR8B12 (Homo sapiens) (UniProt Q8NGG6)
T10 sequence (whole entry): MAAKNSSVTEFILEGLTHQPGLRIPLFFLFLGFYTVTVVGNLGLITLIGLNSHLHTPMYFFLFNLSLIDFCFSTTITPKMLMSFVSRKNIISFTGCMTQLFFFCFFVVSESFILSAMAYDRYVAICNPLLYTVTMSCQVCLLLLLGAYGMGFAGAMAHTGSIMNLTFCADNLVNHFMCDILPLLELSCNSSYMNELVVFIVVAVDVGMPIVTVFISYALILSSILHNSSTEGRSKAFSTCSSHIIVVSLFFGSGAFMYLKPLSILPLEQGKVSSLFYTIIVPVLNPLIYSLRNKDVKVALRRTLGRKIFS
Outline: as §1

OR8B2 (Homo sapiens) = target: T11, OR8B2 (Homo sapiens) (UniProt Q96RD0)
T11 sequence (whole entry): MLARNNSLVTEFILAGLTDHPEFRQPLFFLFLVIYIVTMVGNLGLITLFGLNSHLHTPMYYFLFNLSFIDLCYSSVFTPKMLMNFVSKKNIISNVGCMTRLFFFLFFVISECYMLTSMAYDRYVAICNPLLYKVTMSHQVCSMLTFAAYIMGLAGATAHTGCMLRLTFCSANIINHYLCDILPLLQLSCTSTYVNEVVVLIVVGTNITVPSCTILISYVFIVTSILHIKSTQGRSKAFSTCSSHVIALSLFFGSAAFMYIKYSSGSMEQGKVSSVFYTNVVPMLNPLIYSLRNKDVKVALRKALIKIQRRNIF
Outline: as §1

OR8B3 (Homo sapiens) = target: T12, OR8B3 (Homo sapiens) (UniProt Q8NGG8)
T12 sequence (whole entry): T11 sequence (whole entry) with R24Q, I34V, T47I, N94Y, R100Q, T205I, T208M
Outline: as §1

OR7A5 M81I = tested on: T13, OR7A5 M81I
T13 sequence (whole entry): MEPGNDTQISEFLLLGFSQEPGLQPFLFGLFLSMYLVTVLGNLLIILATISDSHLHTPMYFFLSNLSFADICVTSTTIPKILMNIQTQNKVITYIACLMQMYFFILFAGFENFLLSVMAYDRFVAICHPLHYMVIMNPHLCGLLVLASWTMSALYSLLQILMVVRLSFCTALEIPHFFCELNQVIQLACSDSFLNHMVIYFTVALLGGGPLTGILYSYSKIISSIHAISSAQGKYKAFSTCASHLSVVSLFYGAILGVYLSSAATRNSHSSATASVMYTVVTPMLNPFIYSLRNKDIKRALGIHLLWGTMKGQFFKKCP
Outline: as §1

OR7C1 V126I E171K = tested on: T14, OR7C1 V126I E171K
T14 sequence (whole entry): T1 sequence (whole entry) with V126I, E171K
Outline: as §1

OR7D4 R88W = tested on: T15, OR7D4 R88W
T15 sequence (whole entry): T4 sequence (whole entry) with R88W
Outline: as §1

OR7D4 = tested on: T16, OR7D4
T16 sequence (whole entry): T4 sequence (whole entry) with R88W, T133M
Outline: as §1

OR7G3 M29V = tested on: T17, OR7G3 M29V
T17 sequence (whole entry): T8 sequence (whole entry) with M29V
Outline: as §1

OR8B2 L164F = tested on: T18, OR8B2 L164F
T18 sequence (whole entry): T11 sequence (whole entry) with L164F
Outline: as §1

OR8B2 S273F = tested on: T19, OR8B2 S273F
T19 sequence (whole entry): T11 sequence (whole entry) with S273F
Outline: as §1

OR7G2 = tested on: T20, OR7G2
T20 sequence (whole entry): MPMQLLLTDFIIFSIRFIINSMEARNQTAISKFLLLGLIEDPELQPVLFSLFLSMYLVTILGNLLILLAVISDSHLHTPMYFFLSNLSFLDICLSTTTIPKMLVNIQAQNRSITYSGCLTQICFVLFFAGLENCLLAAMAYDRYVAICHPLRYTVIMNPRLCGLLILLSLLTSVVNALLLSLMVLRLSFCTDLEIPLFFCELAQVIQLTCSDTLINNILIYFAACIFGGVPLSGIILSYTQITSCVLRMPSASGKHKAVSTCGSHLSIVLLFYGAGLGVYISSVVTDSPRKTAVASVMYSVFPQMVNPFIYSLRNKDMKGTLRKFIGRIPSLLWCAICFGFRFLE
Outline: as §1

SMILES	odorant receptor agonist call (OR7C1 (Homo sapiens))	odorant receptor agonist call (OR7C2 (Homo sapiens))	odorant receptor agonist call (OR7D2 (Homo sapiens))	odorant receptor agonist call (OR7D4 (Homo sapiens))	odorant receptor agonist call (OR7E24 (Homo sapiens))	odorant receptor agonist call (OR7G1 (Homo sapiens))	odorant receptor agonist call (OR7G2 (Homo sapiens))	odorant receptor agonist call (OR7G3 (Homo sapiens))	odorant receptor agonist call (OR8A1 (Homo sapiens))	odorant receptor agonist call (OR8B12 (Homo sapiens))	odorant receptor agonist call (OR8B2 (Homo sapiens))	odorant receptor agonist call (OR8B3 (Homo sapiens))	odorant receptor agonist call (OR7A5 M81I)	odorant receptor agonist call (OR7C1 V126I E171K)	odorant receptor agonist call (OR7D4 R88W)	odorant receptor agonist call (OR7D4)	odorant receptor agonist call (OR7G3 M29V)	odorant receptor agonist call (OR8B2 L164F)	odorant receptor agonist call (OR8B2 S273F)	odorant receptor agonist call (OR7G2)
CCCCC(S)C(C)CO (stereo not drawn)	inactive	inactive	inactive	inactive	inactive	inactive	inactive	inactive	inactive	inactive	inactive	inactive	–	–	–	–	–	–	–	–
CCCCCCC=CCCC=O	inactive	inactive	inactive	inactive	inactive	inactive	inactive	inactive	inactive	inactive	inactive	inactive	inactive	inactive	inactive	inactive	inactive	inactive	inactive	–
CC1=C(O)C(=O)C(C)O1 (stereo not drawn)	inactive	inactive	inactive	inactive	inactive	inactive	–	inactive	inactive	inactive	inactive	inactive	inactive	inactive	inactive	inactive	inactive	inactive	inactive	inactive
O=C1CCOc2ccccc21	–	–	–	–	–	–	–	–	–	–	active	–	–	–	–	–	–	–	–	–
CCCCCC(S)C(C)CO (stereo not drawn)	inactive	inactive	inactive	inactive	inactive	inactive	inactive	inactive	inactive	inactive	inactive	inactive	–	–	–	–	–	–	–	–
